In ChEMBL document CHEMBL1122273, “5-sulfamoylorthanilic acids, a sulfonamide series with salidiuretic activity” (J Med Chem, 1983):
Several values for one entry are separate records, joined by “and”; a condition that tells them apart may be missing. Equal values may be shown once. Activity calls are given as the source filed them. No cut-off for these calls is given here.

Key:
[1] = tested on: Canis familiaris; test: It is the ratio, measured as saluretic activity in the dog as concentration of Na+ in urinary excretion (dose mg/Kg, po) to that of K; type: functional, Canis lupus familiaris, Urine
Outline: (§1)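 Trained male beagles, fasted 24 h with tap water ad libitum. Bladder emptied by catheter, then 20 mL/kg tap water by stomach tube, with 4 mL/kg water at each hourly catheterization up to 8 h. The first 2 h of urine served as control. Oral dosing came after the second catheterization, and 1–6 h urine was pooled. Na⁺ and K⁺ were measured by flame photometry, Cl⁻ argentometrically, in mequiv/kg.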

[2] = species on record: Rattus norvegicus; test: Diuretic activity in the rats, determined by a modified Lipschitz test; type: functional, Urine
Outline: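 Modified Lipschitz test: rats deprived of water 24 h, grouped in threes of similar weight in diuresis funnels. Oral dose of 50 mg/kg, suspended in 2% starch solution, by stomach tube.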

[3] = species on record: Rattus norvegicus; test: Saluretic activity in the rat measured as concentration of chloride in urine; type: functional
Outline: (§2)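 Rats deprived of food 24 h, water ad libitum, dosed 50 mg/kg by stomach tube as suspension in 2% starch, no extra water load. Groups of three in diuresis funnels; urine over first 5 h collected. Na⁺ and K⁺ by flame photometry, Cl⁻ argentometrically; expressed as mequiv/kg.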

[4] = tested on: Canis familiaris; test: It is the ratio, measured as saluretic activity in the dog as concentration of Cl- in urinary excretion (dose mg/Kg, po) to that of (Na++K+); type: functional, Canis lupus familiaris, Urine; outline: as §1
[5] = species on record: Rattus norvegicus; test: Saluretic activity in the rat measured as concentration of Na+ in urine; type: functional; outline: as §2
[6] = tested on: Canis familiaris; test: Saluretic activity in the dog measured as concentration of K+ in urinary excretion (2 animals/dose) at (dose mg/Kg, po); type: functional, Canis lupus familiaris, Urine
Outline: (§3)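 Male beagles trained to rest on a table and to accept stomach tube and catheter. Food withdrawn 24 h before, tap water ad libitum. Bladder emptied by catheter, then 20 mL/kg tap water by stomach tube. Catheterized hourly up to 8 h with 4 mL/kg water orally each time; first 2 h urine served as control. Oral dosing after second catheterization. Pooled 1–6 h urine; Na⁺/K⁺ by flame photometry, Cl⁻ argentometrically.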

[7] = tested on: Canis familiaris; test: Diuretic activity in the dog (2 animals/dose) at (dose 12.5 mg/Kg), when administered perorally; type: functional, Canis lupus familiaris, Urine; outline: as §1
[8] = tested on: Canis familiaris; test: Diuretic activity in the dog (2 animals/dose) at (dose 1.56 mg/Kg), when administered perorally; type: functional, Canis lupus familiaris, Urine; outline: as §1
[9] = species on record: Rattus norvegicus; test: Saluretic activity in the rat measured as concentration of K+ in urine; type: functional; outline: as §2
[10] = It is the ratio, measured as saluretic activity in the dog as concentration of Na+ in urinary excretion (dose 1.56 mg/Kg, perorally) to that of K; type: functional, Urine; outline: as §1
[11] = It is the ratio, measured as saluretic activity in the dog as concentration of Cl- in urinary excretion (dose 1.56 mg/Kg, perorally) to that of (Na+)+(K+); type: functional, Urine; outline: as §1
[12] = tested on: Canis familiaris; test: Saluretic activity in the dog measured as concentration of Cl- in urinary excretion (2 animals/dose) at (dose 1.56 mg/Kg, perorally); type: functional, Canis lupus familiaris, Urine
Outline: (§4)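 Male beagles trained to the procedures, food withdrawn 24 h before, tap water ad libitum. Bladder emptied by catheter, then 20 mL/kg tap water by stomach tube, plus 4 mL/kg orally at each hourly catheterization up to 8 h. The first 2 h of urine served as control. Compound given orally after the second catheterization. Urine from 1–6 h post-dose pooled; Na⁺ and K⁺ by flame photometry, Cl⁻ argentometrically, in mequiv/kg.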

[13] = tested on: Canis familiaris; test: Saluretic activity in the dog measured as concentration of Na+ in urinary excretion (2 animals/dose) at (dose 1.56 mg/Kg, perorally); type: functional, Canis lupus familiaris, Urine; outline: as §3
[14] = tested on: Canis familiaris; test: Saluretic activity on the basis of the 1.56 mg/Kg perorally dog assay; Compound is found to be highly active.; type: functional, organism-based; conditions: Canis lupus familiaris; outline: as §3
[15] = tested on: Rattus norvegicus; test: Saluretic activity on the basis of the 50 mg/kg perorally rat assay; Compound is found to be moderately active; type: functional, organism-based; design: dose 50 mg/kg; outline: as §2
[16] = tested on: Canis familiaris; test: Saluretic activity in the dog measured as concentration of K+ in urinary excretion (2 animals/dose) at (dose 1.56 mg/Kg, perorally); type: functional, Canis lupus familiaris, Urine; outline: as §4
[17] = tested on: Canis familiaris; test: Sailuric activity in the dog measured as concentration of K+ in urinary excretion (2 animals/dose) at (dose 6.25 mg/Kg, po); type: functional, Canis lupus familiaris, Urine; outline: as §4
[18] = tested on: Canis familiaris; test: Sailuric activity in the dog measured as concentration of Cl - in urinary excretion (2 animals/dose) at (dose 6.25 mg/Kg, po); type: functional, Canis lupus familiaris, Urine; outline: as §4
[19] = tested on: Canis familiaris; test: Diuretic activity in the dog (2 animals/dose) at (dose 6.25 mg/Kg), when administered perorally; type: functional, Canis lupus familiaris, Urine; outline: as §1
[20] = species on record: Rattus norvegicus; test: Effect on (GFR) glomerular filtration rate in rats was evaluated
[21] = tested on: Canis familiaris; test: Sailuric activity in the dog measured as concentration of K+ in urinary excretion (2 animals/dose) at (dose 0.78 mg/Kg, po); type: functional, Canis lupus familiaris, Urine; outline: as §4
[22] = tested on: Canis familiaris; test: Sailuric activity in the dog measured as concentration of Cl - in urinary excretion (2 animals/dose) at (dose 0.78 mg/Kg, po); type: functional, Canis lupus familiaris, Urine; outline: as §1
[23] = tested on: Canis familiaris; test: Sailuric activity in the dog measured as concentration of Na+ in urinary excretion (2 animals/dose) at (dose 0.78 mg/Kg, po); type: functional, Canis lupus familiaris, Urine; outline: as §4
[24] = species on record: Rattus norvegicus; test: Effect on Urine flow in rats was evaluated
[25] = tested on: Canis familiaris; test: Sailuric activity in the dog measured as concentration of Na+ in urinary excretion (2 animals/dose) at (dose 6.25 mg/Kg, po); type: functional, Canis lupus familiaris, Urine; outline: as §4

With `NS(=O)(=O)c1cc(S(=O)(=O)[O-])c(NCc2ccco2)cc1Nc1ccccc1.[Na+]` the Saluretic activity [1] was 2.1 and 5, the Diuretic activity [2] was 0.6 mL/kg and the Saluretic activity [3] was 1.1 m equiv 5hr-1 kg-1. For the same compound, the Saluretic activity [4] was 1 and 1.1, the Saluretic activity [5] was 0.6 m equiv 5hr-1 kg-1 and the Saluretic activity [6] was 0.18 m equiv 6hr-1 kg-1 and 0.45 m equiv 6hr-1 kg-1. The Diuretic activity [7] was 49.4 ml kg-1 6hr-1, the Diuretic activity [8] was 32.3 ml kg-1 6hr-1 and the Saluretic activity [9] was 0.7 m equiv 5hr-1 kg-1.
`NCc1cccs1.NS(=O)(=O)c1cc(S(=O)(=O)O)c(NCc2cccs2)cc1Cl` showed a Ratio [10] of 4.2, a Diuretic activity [2] of 1 mL/kg and a Saluretic activity [3] of 3.3 m equiv 5hr-1 kg-1. For the same compound, the Ratio [11] was 0.95, the Saldiuretic activity [12] was 2.76 m equiv 6hr-1 kg-1 and the Saluretic activity [5] was 2.7 m equiv 5hr-1 kg-1. For the same compound, the Saluretic activity [13] was 2.33 m equiv 6hr-1 kg-1, the Saldiuretic activity [14] was “Active” and the Diuretic activity [8] was 44.5 ml kg-1 6hr-1. For the same compound, the Saldiuretic activity [15] was “Weak activity”, the Saluretic activity [9] was 1.7 m equiv 5hr-1 kg-1 and the Saluretic activity [16] was 0.55 m equiv 6hr-1 kg-1.
Compound `NS(=O)(=O)c1cc(C(=O)O)c(NCc2ccco2)cc1Cl` [FUROSEMIDE] has a Saluretic activity [17] of 1.26 m equiv 6hr-1 kg-1, a Diuretic activity [2] of 4.9 mL/kg and a Saluretic activity [3] of 7.2 m equiv 5hr-1 kg-1. It also gave a Saluretic activity [18] of 6.27 m equiv 6hr-1 kg-1, a Diuretic activity [19] of 69 ml kg-1 6hr-1 and a GFR [20] of 8.82 mL/min/kg. For the same compound, the Saluretic activity [5] was 4.8 m equiv 5hr-1 kg-1, the Saldiuretic activity [21] was 0.5 m equiv 6hr-1 kg-1 and the Saluretic activity [22] was 1.85 m equiv 6hr-1 kg-1. For the same compound, the Saluretic activity [23] was 1.37 m equiv 6hr-1 kg-1, the Volume [24] was 0.998 mL/min/kg and the Saluretic activity [9] was 2.6 m equiv 5hr-1 kg-1. It also gave a Saluretic activity [25] of 5.54 m equiv 6hr-1 kg-1.
